Laboratory results from ChEMBL document CHEMBL1156017, “alpha-Tocopheryl succinate as a scaffold to develop potent inhibitors of breast cancer cell adhesion” (J Med Chem, 2009).
Active and inactive are the calls of the source. The rule behind the calls is not given here.

Assays:
[1] = target: Focal adhesion kinase 1 (Mus musculus) (UniProt P34152); test: Induction of FAK degradation in mouse 4T1 cells at 5 uM after 1 hr by Western blotting; assay type: cell-based
4T1 [2] = test: Cytotoxicity against mouse 4T1 cells after 24 hrs by MTT assay; assay type: cell-based; conditions: for IC50: Mus musculus, 4T1, 24 h; for Activity: mouse, 4t1, 24 h
In short: (§1)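 MTT viability, six replicates. Cells seeded at 6000 per well in 10% FBS RPMI 1640 for 24 h, then exposed to agents at the indicated concentrations in 2% FBS RPMI 1640. DMSO-matched vehicle controls. MTT at 0.5 mg/ml in 10% FBS medium for 2 h at 37°C. Formazan dissolved in DMSO, A570 read.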

MCF7 [3] = test: Inhibition of human MCF7 cells adhesion to gelatinous matrix protein-coated surface after 60 mins by ELISA; assay type: functional, cell-based
In short: (§2)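 Wells coated with 12% (v/v) Matrigel for 1 h at 37°C, washed with 0.1% BSA RPMI, then blocked 60 min with 0.5% BSA RPMI. Cells pretreated with agents for 60 min at 37°C, then seeded at 2 × 10^4/well and allowed to adhere 30 min. Washed, formalin fixed, crystal violet stained, solubilized in 2% SDS, absorbance at 570 nm. Ratios compare IC50 values across cell lines.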

4T1 [4] = test: Inhibition of mouse 4T1 cells adhesion to gelatinous matrix protein-coated surface after 60 mins by ELISA; assay type: functional, cell-based; conditions: for IC50: 4T1, 1 h
[5] = Cytotoxicity against human MCF10A cells after 24 hrs by MTT assay; assay type: cell-based, MCF-10A; conditions: for Activity: human, mcf-10a; for IC50: Homo sapiens, MCF-10A; in short: as §1
SK-BR-3 [6] = test: Inhibition of human SK-BR-3 cells adhesion to gelatinous matrix protein-coated surface after 60 mins by ELISA; assay type: functional, cell-based; in short: as §2
4T1 [7] = test: Inhibition of mouse 4T1 cells metastasis at 5 uM after 30 mins by Boyden chamber assay; assay type: functional, cell-based
In short: (§3)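 Transwell migration (12-μm pore). 5 × 10^4 cells in 0.2% FBS RPMI with agent in the upper insert for 30 min at 37°C, then moved to a well with 10% FBS RPMI for 24 h. Crystal violet stained. Migrated and non-migrated cells eluted with methanol separately, A570 read. % migration computed after background subtraction, expressed relative to vehicle (100%).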

4T1 [8] = test: Effect on actin cytoskeletal structure in mouse 4T1 cells assessed as impairment of lamellipodia formation at 10 uM after 4 hrs by immunocytochemistry; assay type: functional, cell-based
4T1 [9] = test: Effect on actin cytoskeletal structure in mouse 4T1 cells assessed as rapid dissolution of actin stress fibers at 10 uM after 4 hrs by immunocytochemistry; assay type: functional, cell-based
4T1 [10] = test: Effect on actin cytoskeletal structure in mouse 4T1 cells assessed as rapid dissolution of F-actin fiber-associated reduction in fluorescent intensity at 10 uM after 4 hrs by immunocytochemistry relative to DMSO; assay type: functional; design: scale not given: the % may be the effect or the level left
4T1 [11] = test: Effect on actin cytoskeletal structure in mouse 4T1 cells assessed as increase in accumulation of small vesicles surrounding nucleus and endoplasmic reticulum at 10 uM after 4 hrs by immunocytochemistry relative to DMSO; assay type: functional, cell-based
4T1 [12] = test: Inhibition of mouse 4T1 cells adhesion to fibronectin at 5 to 100 uM after 60 mins by ELISA; assay type: functional, cell-based
In short: (§4)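 Wells coated 1 h at 37°C with 2 μg/ml vitronectin or 10 μg/ml collagen IV, fibronectin or laminin. Washed with 0.1% BSA RPMI, blocked 60 min with 0.5% BSA RPMI. 4T1 cells pretreated with agents for 60 min at 37°C, then 2 × 10^4 cells/well allowed to adhere 30 min. Nonadherent cells washed off. Formalin fixed, 0.5% crystal violet stained, dissolved in 2% SDS, A570 read.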

4T1 [13] = test: Inhibition of mouse 4T1 cells metastasis at 50 uM after 30 mins by Boyden chamber assay; assay type: functional, cell-based; in short: as §3
4T1 [14] = test: Inhibition of mouse 4T1 cells adhesion to laminin at 5 to 100 uM after 60 mins by ELISA; assay type: functional, cell-based; in short: as §4
SK-BR-3 [15] = test: Inhibition of human SK-BR-3 cells adhesion to gelatinous matrix protein-coated surface at 100 uM after 60 mins by ELISA; assay type: functional, cell-based; in short: as §2
4T1 [16] = test: Inhibition of mouse 4T1 cells adhesion to collagen 4 at 5 to 100 uM after 60 mins by ELISA; assay type: functional, cell-based; in short: as §4
4T1 [17] = test: Inhibition of mouse 4T1 cells adhesion to gelatinous matrix protein-coated surface at 10 uM after 60 mins by ELISA; assay type: functional; conditions: 4T1, 1 h
4T1 [18] = test: Effect on actin cytoskeletal structure in mouse 4T1 cells assessed as rapid dissolution of actin stress fibers at 50 uM after 4 hrs by immunocytochemistry; assay type: functional, cell-based
4T1 [19] = test: Effect on actin cytoskeletal structure in mouse 4T1 cells assessed as rapid loss of F-actin fiber-associated detachment from neighbouring cells at 10 uM after 4 hrs by immunocytochemistry; assay type: functional, cell-based
MCF7 [20] = test: Inhibition of human MCF7 cells adhesion to gelatinous matrix protein-coated surface at 100 uM after 60 mins by ELISA; assay type: functional, cell-based; in short: as §2
4T1 [21] = test: Inhibition of mouse 4T1 cells adhesion to vitronectin at 5 to 100 uM after 60 mins by ELISA; assay type: functional, cell-based; in short: as §4
4T1 [22] = test: Inhibition of mouse 4T1 cells adhesion to fibronectin at 0.5 to => 1 uM after 60 mins by ELISA; assay type: functional, cell-based; in short: as §4
[23] = target: Focal adhesion kinase 1 (Mus musculus) (UniProt P34152); test: Induction of FAK degradation in mouse 4T1 cells at 5 uM after 1 hr by Western blotting
MCF7 [24] = test: Ratio of IC50 for inhibition of human MCF7 cells adhesion to gelatinous matrix protein-coated surface to IC50 for mouse 4T1 cells adhesion to gelatinous matrix protein-coated surface; assay type: functional; in short: as §2
4T1 [25] = test: Inhibition of mouse 4T1 cells adhesion to collagen 4 at after 60 mins by ELISA; assay type: functional, cell-based; in short: as §4
4T1 [26] = test: Effect on actin cytoskeletal structure in mouse 4T1 cells assessed as impairment of lamellipodia formation at 5 uM after 4 hrs by immunocytochemistry; assay type: functional, cell-based
4T1 [27] = test: Effect on actin cytoskeletal structure in mouse 4T1 cells assessed as rapid loss of F-actin fiber-associated detachment from neighbouring cells at 5 uM after 4 hrs by immunocytochemistry; assay type: functional, cell-based
4T1 [28] = test: Effect on actin cytoskeletal structure in mouse 4T1 cells assessed as rapid dissolution of F-actin fiber-associated reduction in fluorescent intensity at 5 uM after 4 hrs by immunocytochemistry relative to DMSO; assay type: functional; design: scale not given: the % may be the effect or the level left
4T1 [29] = test: Inhibition of mouse 4T1 cells adhesion to collagen 4 at 0.5 to => 1 uM after 60 mins by ELISA; assay type: functional, cell-based; in short: as §4
4T1 [30] = test: Inhibition of mouse 4T1 cells adhesion to vitronectin at 0.5 to => 1 uM after 60 mins by ELISA; assay type: functional, cell-based; in short: as §4
4T1 [31] = test: Effect on actin cytoskeletal structure in mouse 4T1 cells assessed as rapid dissolution of actin stress fibers at 5 uM after 4 hrs by immunocytochemistry; assay type: functional, cell-based
4T1 [32] = test: Inhibition of mouse 4T1 cells adhesion to fibronectin at after 60 mins by ELISA; assay type: functional, cell-based; in short: as §4
4T1 [33] = test: Effect on actin cytoskeletal structure in mouse 4T1 cells assessed as increase in accumulation of small vesicles surrounding nucleus and endoplasmic reticulum at 5 uM after 4 hrs by immunocytochemistry relative to DMSO; assay type: functional, cell-based
SK-BR-3 [34] = test: Ratio of IC50 for inhibition of human SK-BR-3 cells adhesion to gelatinous matrix protein-coated surface to IC50 for mouse 4T1 cells adhesion to gelatinous matrix protein-coated surface; assay type: functional; in short: as §2
4T1 [35] = test: Inhibition of mouse 4T1 cells adhesion to laminin at after 60 mins by ELISA; assay type: functional, cell-based; in short: as §4
4T1 [36] = test: Inhibition of mouse 4T1 cells adhesion to laminin at 0.5 to => 1 uM after 60 mins by ELISA; assay type: functional, cell-based; in short: as §4
4T1 [37] = test: Inhibition of mouse 4T1 cells adhesion to vitronectin at after 60 mins by ELISA; assay type: functional, cell-based; in short: as §4

Focal adhesion kinase 1 (Mus musculus), sequence (P34152 whole entry): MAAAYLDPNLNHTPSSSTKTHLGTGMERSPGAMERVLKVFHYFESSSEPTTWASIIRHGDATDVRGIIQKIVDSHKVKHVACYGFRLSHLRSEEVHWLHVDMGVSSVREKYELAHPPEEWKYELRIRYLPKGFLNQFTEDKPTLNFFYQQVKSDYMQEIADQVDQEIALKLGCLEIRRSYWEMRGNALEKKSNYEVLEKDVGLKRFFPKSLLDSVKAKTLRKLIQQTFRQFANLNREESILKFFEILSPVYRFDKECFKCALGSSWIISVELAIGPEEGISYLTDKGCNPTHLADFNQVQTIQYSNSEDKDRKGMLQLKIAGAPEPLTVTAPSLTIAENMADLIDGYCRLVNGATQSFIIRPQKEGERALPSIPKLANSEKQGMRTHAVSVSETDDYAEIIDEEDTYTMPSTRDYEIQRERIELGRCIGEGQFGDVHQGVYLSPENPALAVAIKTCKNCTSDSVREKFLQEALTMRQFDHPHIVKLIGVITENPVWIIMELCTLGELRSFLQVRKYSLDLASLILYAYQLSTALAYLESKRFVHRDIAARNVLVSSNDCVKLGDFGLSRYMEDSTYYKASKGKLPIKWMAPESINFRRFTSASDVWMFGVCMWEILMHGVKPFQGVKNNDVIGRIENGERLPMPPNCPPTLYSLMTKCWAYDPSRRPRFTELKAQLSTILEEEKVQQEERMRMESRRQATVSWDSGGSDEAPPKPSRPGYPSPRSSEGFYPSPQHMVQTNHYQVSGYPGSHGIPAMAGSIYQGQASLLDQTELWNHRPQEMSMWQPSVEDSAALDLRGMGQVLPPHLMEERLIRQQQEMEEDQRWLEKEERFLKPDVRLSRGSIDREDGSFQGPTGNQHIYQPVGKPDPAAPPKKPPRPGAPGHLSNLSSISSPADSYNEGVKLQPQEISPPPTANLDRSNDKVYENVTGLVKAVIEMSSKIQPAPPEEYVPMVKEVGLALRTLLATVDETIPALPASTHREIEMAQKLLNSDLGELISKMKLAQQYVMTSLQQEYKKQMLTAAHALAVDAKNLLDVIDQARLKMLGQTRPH

Row | SMILES | Activity [1] | IC50 (4T1 [2]) [µM] | Activity (4T1 [2]) | inhibition (MCF7 [3]) | inhibition (4T1 [4]) | IC50 (4T1 [4]) [nM] | Activity [5] | inhibition (SK-BR-3 [6]) | inhibition (4T1 [7]) | IC50 [5] [µM] | further results
1 | Cc1c(C)c2c(c(C)c1OC(=O)CCC(=O)O)CC[C@](C)(CCCC(C)CCCC(C)C)O2 (stereo partly drawn) | inactive | > 10 | Dose-dependent effect | Dose-dependent effect | Dose-dependent effect | 2500 | Dose-dependent effect | Dose-dependent effect | inactive | – | –
2 | Cc1c(C)c2c(c(C)c1OCC(=O)O)CC[C@](C)(CCCC(C)CCCC(C)C)O2 (stereo partly drawn) | Active | > 10 | Dose-dependent effect | Dose-dependent effect | Dose-dependent effect | 2000 | Dose-dependent effect | Dose-dependent effect | Active | – | Activity (4T1 [8]): Active; Activity (4T1 [9]): Active; Activity (4T1 [10]): 70%; Activity (4T1 [11]): Active
3 | Cc1c(C)c2c(c(C)c1OC(=O)CCC(=O)O)CC[C@@](C)(CCC[C@H](C)CCC[C@H](C)CCCC(C)C)O2 [(+)-ALPHA-TOCOPHERYL SUCCINATE] | inactive | – | – | – | Dose-dependent effect | 10000 | – | Dose-dependent effect | – | – | inhibition (4T1 [12]): Active; inhibition (4T1 [13]): inactive; inhibition (4T1 [14]): Active; inhibition (SK-BR-3 [15]): inactive; inhibition (4T1 [16]): Active; inhibition at 10 µM (4T1 [17]): 50%; Activity (4T1 [18]): inactive; Activity (4T1 [19]): inactive; inhibition (MCF7 [20]): inactive; inhibition (4T1 [21]): Active
4 | Cc1c(C)c2c(c(C)c1OC(=O)CCC(=O)O)CC[C@](C)(/C=C/CC(C)CCCC(C)C)O2 (stereo partly drawn) | Active | > 10 | Dose-dependent effect | Dose-dependent effect | Dose-dependent effect | 1300 | Dose-dependent effect | Dose-dependent effect | Active | 23 | –
5 | Cc1c(C)c2c(c(C)c1OCC(=O)O)CC[C@](C)(/C=C/CC(C)CCCC(C)C)O2 (stereo partly drawn) | – | > 10 | Dose-dependent effect | Dose-dependent effect | Dose-dependent effect | 600 | Dose-dependent effect | Dose-dependent effect | Active | 23 | inhibition (4T1 [22]): Active; Activity [23]: Active; Ratio IC50 (MCF7 [24]): 3.3; inhibition (4T1 [25]): Dose-dependent effect; IC50 (MCF7 [3]; MCF7, 1 h): 2000 nM; Activity (4T1 [26]): Active; Activity (4T1 [27]): Active; Activity (4T1 [28]): 84%; inhibition (4T1 [29]): Active; inhibition (4T1 [30]): Active; Activity (4T1 [31]): Active; inhibition (4T1 [32]): Dose-dependent effect; Activity (4T1 [33]): Active; Ratio IC50 (SK-BR-3 [34]): 3.3; inhibition (4T1 [35]): Dose-dependent effect; inhibition (4T1 [36]): Active; inhibition (4T1 [37]): Dose-dependent effect; IC50 (SK-BR-3 [6]; SK-BR-3, 1 h): 2000 nM
